The record followed here is ChEMBL document CHEMBL1132160, “Structure-antiviral activity relationship in the series of pyrimidine and purine N-[2-(2-phosphonomethoxy)ethyl] nucleotide analogues. 1. Derivatives substituted at the carbon atoms of the base” (J Med Chem, 1999).

A short description of experiment [1]: Inhibitory activity against murine sarcoma virus induced transformation of murine C3H/3T3 embryo fibroblasts. Format: functional, Mus musculus. Summed up:
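Murine C3H/3T3 embryo fibroblasts were seeded at 5 × 10⁵ cells/mL. After 24 h they were infected with 80 focus-forming units of MSV for 90–120 min at 37 °C. The medium was then replaced with fresh medium containing various compound concentrations, and transformation was examined microscopically after 6 days.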

The test system of experiment [2] is Human alphaherpesvirus 2. As to the kind of experiment: Inhibitory activity against herpes simplex virus type 2 (HSV-2) G strain. Format: functional, organism-based. Summed up: (§1)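 Confluent E6SM cell cultures were inoculated with 100 CCID50 of virus and allowed 1 h for adsorption. Residual virus was then removed, and the cells were incubated with test compound at 400, 200, 100, ... μg/mL. Viral cytopathicity was scored once it reached completion in untreated infected controls.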

Experiment [3] deals with Human alphaherpesvirus 1. As to the kind of experiment: Inhibitory activity against herpes simplex virus type 1 (HSV-1) McIntyre strain. The experiment is classed as functional, organism-based. The method, boiled down: as §1
In experiment [4] the test system is Human alphaherpesvirus 2. The experiment can be described thus: Inhibitory activity against herpes simplex virus type 2 (HSV-2) Lyons strain. The experiment is classed as functional, organism-based. Summed up:
as §1

In experiment [5] the test system is Cytomegalovirus. As to the kind of experiment: Inhibitory activity against cytomegalovirus (CMV) AD 169 strain. The experiment is classed as functional, organism-based. The settings on record: Human betaherpesvirus 5. Summed up:
(§2)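 HEL cell cultures, grown to confluence, received 100 CCID50 of virus. After 1 h adsorption, the inoculum was removed and the cultures were incubated with serial concentrations of compound (400, 200, 100, ... μg/mL).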

Experiment [6] concerns Cytomegalovirus. The experiment can be described thus: Inhibitory activity against cytomegalovirus (CMV) Davis strain. Format: functional, organism-based. Conditions: Human betaherpesvirus 5; call rule not given here. The method, boiled down: as §2
In experiment [7] the test system is Human alphaherpesvirus 1. The experiment can be described thus: Inhibition of herpes simplex virus type 1 (HSV-1) F strain. The experiment is classed as functional, organism-based. The method, boiled down: as §1
Experiment [8] has as its system Human alphaherpesvirus 1. As to the kind of experiment: Inhibitory activity against herpes simplex virus type 1 (HSV-1) KOS strain. The experiment is classed as functional, organism-based. The method, boiled down: as §1
Experiment [9] relates to Human immunodeficiency virus 1. As to the kind of experiment: Inhibition of human immunodeficiency virus type 1 (HIV-1) induced cytopathogenicity in CEM cells. Format: functional, organism-based. Conditions: Human immunodeficiency virus 1, CCRF-CEM. The method, boiled down:
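CEM cells (~3 × 10⁵ cells/mL) were infected with 100 CCID50 of HIV-1 (IIIB)/mL and plated with dilutions of compound. After 4 days at 37 °C, giant cell formation was assessed microscopically.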

The nature of experiment [10]: Inhibitory activity against herpes simplex virus type 2 (HSV-2) 196 strain. The experiment is classed as functional. The method, boiled down:
as §1

The test system of experiment [11] is Human immunodeficiency virus 2. The experiment can be described thus: Inhibition of human immunodeficiency virus type 2 (HIV-2) induced cytopathogenicity in CEM cells. Format: functional, organism-based. The settings on record: Human immunodeficiency virus 2, CCRF-CEM.
In another experiment the test system is Vaccinia virus. The experiment can be described thus: Inhibitory activity against vaccinia virus (VV). Conditions: Orthopoxvirus vaccinia. The experiment is classed as functional, organism-based. The method, boiled down:
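Confluent E6SM cell cultures were inoculated with 100 CCID50 of virus and left for 1 h adsorption, then residual virus was removed. Cultures were incubated with test compound at serial concentrations (400, 200, 100, ... μg/mL). Virus-induced cytopathicity was scored once it reached completion in untreated infected control cultures.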

Experiment [12] deals with Human immunodeficiency virus 1. The experiment can be described thus: Inhibitory activity of compound against human immunodeficiency virus type 1 (HIV-1) induced cytopathogenicity in MT-4 cells. The experiment is classed as functional, organism-based. Conditions: Human immunodeficiency virus 1, MT4. Summed up: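 Human MT-4 cells (~4 × 10⁵ cells/mL) were infected with 100 CCID50 of HIV-1 (IIIB)/mL and seeded into wells containing compound dilutions. After 5 days at 37 °C, viable cells were counted by trypan blue exclusion in a blood cell counting chamber.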

Experiment [13] deals with Human immunodeficiency virus 2. As to the kind of experiment: Inhibitory activity against human immunodeficiency virus type 2 (HIV-2) induced cytopathogenicity in MT-4 cells. The experiment is classed as functional, organism-based. The settings on record: Human immunodeficiency virus 2, MT4.
Experiment [14] deals with Human alphaherpesvirus 2. The experiment can be described thus: Inhibitory activity against herpes simplex virus type 2 (HSV-2) 196 strain. Format: functional, organism-based. The method, boiled down:
as §1

Experiment [15] deals with Human alphaherpesvirus 1. The experiment can be described thus: Iactivity against herpes simplex virus type 1 (HSV-1) McIntyre strain. Format: functional, organism-based. Summed up: as §1
The test system of experiment [16] is Human alphaherpesvirus 2. The experiment can be described thus: Inhibitory activity against herpes simplex virus type 2 (HSV-2) G strain. Format: functional, organism-based. The method, boiled down: as §1
The subject of experiment [17] is Human alphaherpesvirus 1. The experiment can be described thus: Inhibitory activity against herpes simplex virus type 1 (HSV-1) F strain. The experiment is classed as functional, organism-based. The method, boiled down:
as §1

A further experiment concerns E6SM. As to the kind of experiment: Inhibitory activity against herpes simplex virus type 2 (HSV-2) Lyons strain. Format: functional, cell-based, Homo sapiens. Summed up:
as §1

Experiment [18] has as its system Human alphaherpesvirus 1. The experiment can be described thus: Inhibitory activity against herpes simplex virus type 1 thymidine kinase (HSV-1 TK-) VMW 1837 strain.

SMILES strings stand for the structures. ≈ marks a conversion by molar mass, not a printed value.

Regarding `Nc1nnc(N)c2c1ncn2CCOCP(=O)(O)O`, the EC50 in experiment [1] is 124 µg/mL (≈ 430 µM); with Human alphaherpesvirus 2 [2], > 200 µg/mL; in the experiment on Human alphaherpesvirus 1 [3], > 200 µg/mL; in the experiment with Human alphaherpesvirus 2 [4], > 200 µg/mL; in the experiment with Cytomegalovirus [5] it was > 50 µg/mL; in the experiment with Cytomegalovirus [6] it was > 50 µg/mL. Also, the EC50 with Human alphaherpesvirus 1 [7] was > 200 µg/mL; with Human alphaherpesvirus 1 [8], > 200 µg/mL; in [9], > 100 µg/mL; in [10] it was > 200 µg/mL; in experiment [11], > 100 µg/mL; in the experiment with Vaccinia virus, > 200 µg/mL.

Turning to `Nc1cc2c(ncn2CCOCP(=O)(O)O)c(O)n1`, the concentration giving a half-maximal response (EC50) in experiment [1] is 2.9 µg/mL (≈ 10.1 µM); with Human alphaherpesvirus 2 [2], 12 µg/mL (≈ 41.6 µM); in [12], > 20 µg/mL; in the experiment with Human alphaherpesvirus 1 [3] it was 4 µg/mL (≈ 13.9 µM); with Human alphaherpesvirus 2 [4], 7 µg/mL (≈ 24.3 µM); in the experiment on Cytomegalovirus [5], 2 µg/mL (≈ 6.94 µM). The EC50 is 1.5 µg/mL (≈ 5.2 µM) in the experiment with Cytomegalovirus [6]; 7 µg/mL (≈ 24.3 µM) in the experiment on Human alphaherpesvirus 1 [7]; 4.5 µg/mL (≈ 15.6 µM) with Human alphaherpesvirus 1 [8]; 7 µg/mL (≈ 24.3 µM) in [10]; > 20 µg/mL in [13]; 150 µg/mL (≈ 520 µM) in the experiment with Vaccinia virus.

For the compound `Nc1cc(N)c2ncn(CCOCP(=O)(O)O)c2n1`, the EC50 in experiment [1] is 142 µg/mL (≈ 494 µM); with Human alphaherpesvirus 2 [2], 300 µg/mL (≈ 1040 µM); in the experiment on Human alphaherpesvirus 1 [3] it was > 400 µg/mL; in the experiment with Human alphaherpesvirus 2 [4] it was 300 µg/mL (≈ 1040 µM); with Cytomegalovirus [5], > 50 µg/mL; with Cytomegalovirus [6], > 50 µg/mL. Further, the 50% effective concentration (EC50) is > 400 µg/mL with Human alphaherpesvirus 1 [7]; 300 µg/mL (≈ 1040 µM) in the experiment with Human alphaherpesvirus 1 [8]; > 100 µg/mL in experiment [9]; > 400 µg/mL in experiment [10]; > 100 µg/mL in [11]; > 400 µg/mL in the experiment with Vaccinia virus.

Regarding `Nc1cc2c(ncn2CCOCP(=O)(O)O)c(N)n1`, the EC50 in experiment [1] was 144 µg/mL (≈ 501 µM); in the experiment on Human alphaherpesvirus 2 [2], 70 µg/mL (≈ 244 µM); in experiment [12], 51 µg/mL (≈ 178 µM); in the experiment on Human alphaherpesvirus 1 [3] it was 100 µg/mL (≈ 348 µM); in the experiment with Human alphaherpesvirus 2 [4] it was 70 µg/mL (≈ 244 µM); in the experiment with Cytomegalovirus [5], > 50 µg/mL. Besides, the concentration for a half-maximal effect (EC50) is > 50 µg/mL in the experiment with Cytomegalovirus [6]; 70 µg/mL (≈ 244 µM) with Human alphaherpesvirus 1 [7]; 150 µg/mL (≈ 522 µM) with Human alphaherpesvirus 1 [8]; 30 µg/mL (≈ 104 µM) in experiment [9]; 100 µg/mL (≈ 348 µM) in [10]; 78.5 µg/mL (≈ 273 µM) in experiment [13]. In addition, the values for the EC50 (in experiment [11]; in the experiment with Vaccinia virus) were 16 µg/mL (≈ 55.7 µM) and 150 µg/mL (≈ 522 µM), respectively.

For the compound `Nc1nc(=O)ccn1CCOCP(=O)(O)O`, the EC50 result in the experiment on Human alphaherpesvirus 2 [14] was “Not Active”; in [1] it was > 100 µg/mL; in experiment [12] it was > 100 µg/mL; in the experiment on Human alphaherpesvirus 1 [15], “Not Active”; in the experiment with Human alphaherpesvirus 2 [16] it was “Not Active”; with Cytomegalovirus [5], > 100 µg/mL. Moreover, the EC50 with Cytomegalovirus [6] was > 100 µg/mL; in the experiment with Human alphaherpesvirus 1 [8] it was > 400 µg/mL; in the experiment on Human alphaherpesvirus 1 [17], “Not Active”; in the experiment with E6SM, “Not Active”; in the experiment on Human alphaherpesvirus 1 [18], “Not Active”; in experiment [13] it was > 100 µg/mL.

In the case of `Nc1nc(S)c2c(ncn2CCOCP(=O)(O)O)n1`, the 50% effective concentration (EC50) in experiment [1] was 31 µg/mL (≈ 102 µM); in the experiment on Human alphaherpesvirus 2 [2] it was > 100 µg/mL; in experiment [12], > 100 µg/mL; with Cytomegalovirus [5], > 50 µg/mL; in the experiment on Cytomegalovirus [6], > 50 µg/mL; with Human alphaherpesvirus 1 [8], > 100 µg/mL. Besides, the EC50 (in experiment [9]; in [13]; in experiment [11]; in the experiment on Vaccinia virus) was > 100 µg/mL each time.

As for `Nc1nc2c(ncn2CCOCP(=O)(O)O)c(=O)[nH]1` [GS-438], the concentration for a half-maximal effect (EC50) is 0.0006 µg/mL (≈ 0.00207 µM) in experiment [1], > 0.2 µg/mL in [12], > 0.2 µg/mL in experiment [13] and 0.03 µg/mL (≈ 0.104 µM) in experiment [11].

As to `Nc1nc(N)c2ncn(CCOCP(=O)(O)O)c2n1` [PMEDAP], the concentration giving a half-maximal response (EC50) in experiment [1] is 0.6 µg/mL (≈ 2.08 µM); with Human alphaherpesvirus 2 [2], 0.2 µg/mL (≈ 0.694 µM); in experiment [12], 2.67 µg/mL (≈ 9.26 µM); in the experiment on Human alphaherpesvirus 1 [3] it was 2 µg/mL (≈ 6.94 µM); in the experiment on Human alphaherpesvirus 2 [4] it was 0.07 µg/mL (≈ 0.243 µM); with Cytomegalovirus [5] it was 10 µg/mL (≈ 34.7 µM). Moreover, the EC50 in the experiment on Cytomegalovirus [6] was 10 µg/mL (≈ 34.7 µM); in the experiment on Human alphaherpesvirus 1 [7], 2 µg/mL (≈ 6.94 µM); in the experiment with Human alphaherpesvirus 1 [8], 2 µg/mL (≈ 6.94 µM); in experiment [10], 0.07 µg/mL (≈ 0.243 µM); in the experiment with Vaccinia virus it was 20 µg/mL (≈ 69.4 µM).
